# Measured values published in ChEMBL document CHEMBL3997797 (J Med Chem, 2017).
# Assays:
# CES2 (cocaine esterase) [1] = molecular target: T1, CES2 (cocaine esterase) (Homo sapiens, UniProt O00748); assay: Inhibition of human intestinal CES2 expressed in baculovirus infected sf9 cells at 10 uM using o-nitrophenyl acetate as substrate monitored at 15 secs interval for 5 mins relative to control; conditions: probe o-nitrophenyl acetate
# T1 sequence (O00748 whole entry): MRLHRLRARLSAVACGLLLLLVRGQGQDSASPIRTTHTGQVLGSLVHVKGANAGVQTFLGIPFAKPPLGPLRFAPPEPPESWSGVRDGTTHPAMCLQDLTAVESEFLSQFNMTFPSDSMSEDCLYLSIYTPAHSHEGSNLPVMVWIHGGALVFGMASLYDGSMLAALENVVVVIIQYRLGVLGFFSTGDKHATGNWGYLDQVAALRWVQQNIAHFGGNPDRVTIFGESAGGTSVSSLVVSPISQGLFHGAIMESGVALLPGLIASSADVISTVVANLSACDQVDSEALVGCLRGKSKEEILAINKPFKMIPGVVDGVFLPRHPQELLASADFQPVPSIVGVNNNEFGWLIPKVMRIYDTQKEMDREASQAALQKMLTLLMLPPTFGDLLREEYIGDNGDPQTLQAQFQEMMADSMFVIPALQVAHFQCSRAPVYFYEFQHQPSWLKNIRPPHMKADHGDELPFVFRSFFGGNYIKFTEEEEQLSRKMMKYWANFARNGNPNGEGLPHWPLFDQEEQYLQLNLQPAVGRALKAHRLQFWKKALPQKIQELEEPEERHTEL
# Liver carboxylesterase 1 [2] = molecular target: T2, Liver carboxylesterase 1 (Homo sapiens, UniProt P23141); assay: Inhibition of human liver CES1 expressed in baculovirus infected sf9 cells using o-nitrophenyl acetate as substrate monitored at 15 secs interval for 5 mins
# T2 sequence (P23141 whole entry): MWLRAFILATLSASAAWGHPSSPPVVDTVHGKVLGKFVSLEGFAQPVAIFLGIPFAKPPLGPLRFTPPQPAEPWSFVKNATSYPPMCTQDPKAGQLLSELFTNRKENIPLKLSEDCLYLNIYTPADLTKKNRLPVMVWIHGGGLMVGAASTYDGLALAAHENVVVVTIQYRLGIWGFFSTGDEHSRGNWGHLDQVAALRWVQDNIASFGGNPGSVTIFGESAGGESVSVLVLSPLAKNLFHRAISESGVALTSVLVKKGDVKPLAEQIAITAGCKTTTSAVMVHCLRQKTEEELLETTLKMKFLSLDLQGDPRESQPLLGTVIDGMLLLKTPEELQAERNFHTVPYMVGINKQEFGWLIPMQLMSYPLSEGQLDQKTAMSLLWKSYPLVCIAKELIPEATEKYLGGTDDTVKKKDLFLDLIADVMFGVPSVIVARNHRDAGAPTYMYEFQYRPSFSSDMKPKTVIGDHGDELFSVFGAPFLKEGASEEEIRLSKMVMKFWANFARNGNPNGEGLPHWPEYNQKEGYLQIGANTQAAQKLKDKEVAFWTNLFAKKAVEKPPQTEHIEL
# Method in brief: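 Purified hCE1 secreted from baculovirus-infected Sf9 cells, isolated from serum-free medium by preparative isoelectric focusing and chromatography. o-NPA hydrolysis measured with at least 8 inhibitor concentrations, each point in quadruplicate. Fractional inhibition fitted to a general partial-inhibition model (α 0 to ∞, β 0 to 1). The best model was chosen by r2 and Akaike's information criterion, and Ki was calculated from that model.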
# [3] = molecular target: Acetylcholinesterase (Homo sapiens) (UniProt P22303); assay: Inhibition of human AChE at 10 uM using acetylthiocholine as substrate by spectrophotometric method relative to control
# U373 MG [4] = assay: Growth inhibition of human U373MG cells after 72 hrs; assay type: cell-based, U-373MG ATCC
# Liver carboxylesterase 1 [5] = molecular target: T2, Liver carboxylesterase 1; assay: Inhibition of human liver CES1 expressed in baculovirus infected sf9 cells using oseltamivir as substrate
# [6] = molecular target: T3, CES1 (liver carboxylesterase 1) (Homo sapiens, UniProt P23141); assay: Inhibition of human liver CES1 expressed in U373MG cells assessed as oseltamivir carboxylate formation at 5 uM using oseltamivir as substrate preincubated for 30 mins followed by compound washout and subsequent compound/substrate addition measured after 30 mins by UPLC-MS method relative to control; assay type: cell-based; set-up: scale not given: the % may be the effect or the level left; conditions: U373MG cells expressing human liver CES1, probe oseltamivir, read-out: Activity
# T3 sequence (P23141 whole entry): T2 sequence (P23141 whole entry)
# Method in brief: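 U373MG cells expressing hCE1 (1 x 10^5/well) attached overnight. They were pretreated 30 min with 5 µM inhibitor, then media was replaced with fresh media containing 20 µM oseltamivir plus 5 µM inhibitor for 30 min. Media was mixed with an equal volume of acetonitrile and metabolites were quantified by UPLC-MS. Run in duplicate with DMSO control.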
# [7] = Drug metabolism in DMSO/sodium phosphate buffer assessed as tautomerization at pH 3 to 11 by UV-spectroscopic method; assay type: physicochemical
# Method in brief: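 UV absorbance spectra recorded in aqueous 20% DMSO:80% 200 mM sodium phosphate buffer across a range of pH values to follow tautomeric form.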
# CES2 (cocaine esterase) [8] = molecular target: T1, CES2 (cocaine esterase); assay: Inhibition of human intestinal CES2 expressed in U373MG cells assessed as 7-ethyl-10-hydroxycamptothecin formation at 5 uM using irinotecan as substrate preincubated for 1 hr followed by substrate addition measured after 5 mins by HPLC method relative to control; assay type: cell-based; set-up: scale not given: the % may be the effect or the level left; conditions: U373MG cells expressing human intestinal CES2, probe irinotecan, read-out: Activity
# U373 MG [9] = assay: Cytotoxicity against human U373MG cells assessed as cell viability after 30 mins relative to control; assay type: cell-based; conditions: u-373mg atcc, 0.5 h
# [10] = molecular target: T3, CES1 (liver carboxylesterase 1); assay: Inhibition of human liver CES1 expressed in baculovirus infected sf9 cells at 10 uM using o-nitrophenyl acetate as substrate monitored at 15 secs interval for 5 mins relative to control; conditions: probe o-nitrophenyl acetate
# Method in brief: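 Purified secreted hCE1 from Sf9 culture medium, isolated by isoelectric focusing and chromatography. Inhibitor tested at a single concentration of 10 µM against o-NPA hydrolysis. Read-out is percent inhibition.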
# Homo sapiens = organism: Homo sapiens; assay: Selectivity ratio of Ki for human intestinal CES2 to Ki for human liver CES1
# Cocaine esterase = molecular target: T4, Cocaine esterase (Homo sapiens, UniProt O00748); assay: Inhibition of human intestinal CES2 expressed in baculovirus infected sf9 cells using o-nitrophenyl acetate as substrate monitored at 15 secs interval for 5 mins
# T4 sequence (O00748 whole entry): T1 sequence (O00748 whole entry)
# Acetylcholinesterase (Homo sapiens), sequence (P22303 whole entry): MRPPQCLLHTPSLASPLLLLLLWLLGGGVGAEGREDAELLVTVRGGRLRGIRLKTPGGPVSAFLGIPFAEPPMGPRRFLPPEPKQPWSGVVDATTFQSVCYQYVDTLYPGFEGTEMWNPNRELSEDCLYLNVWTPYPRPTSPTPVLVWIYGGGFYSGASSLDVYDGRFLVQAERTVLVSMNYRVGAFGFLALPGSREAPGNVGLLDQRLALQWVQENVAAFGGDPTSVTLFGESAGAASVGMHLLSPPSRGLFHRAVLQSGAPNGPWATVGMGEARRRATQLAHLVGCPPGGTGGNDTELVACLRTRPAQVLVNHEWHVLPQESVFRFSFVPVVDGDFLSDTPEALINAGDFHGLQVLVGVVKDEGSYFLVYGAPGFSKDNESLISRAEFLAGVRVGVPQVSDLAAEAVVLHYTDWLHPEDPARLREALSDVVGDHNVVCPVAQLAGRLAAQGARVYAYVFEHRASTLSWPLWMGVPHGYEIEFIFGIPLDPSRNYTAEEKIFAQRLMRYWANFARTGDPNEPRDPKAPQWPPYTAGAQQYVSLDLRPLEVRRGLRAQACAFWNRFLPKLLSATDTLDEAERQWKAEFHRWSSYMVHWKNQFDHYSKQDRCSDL
Structure (SMILES),"inhibition at 5 min, 10 µM (CES2 (cocaine esterase) [1]) [%]",Ki (Liver carboxylesterase 1 [2]) [µM],inhibition [3] [%],IC50 (U373 MG [4]) [µM],Ki (Liver carboxylesterase 1 [5]) [µM],"activity at 0.5 h, 5 µM [6] [%]",Drug metabolism [7],"activity at 5 min, 5 µM (CES2 (cocaine esterase) [8]) [%]",Activity (U373 MG [9]) [%],"inhibition at 5 min, 10 µM [10] [%]",Ratio Ki (Homo sapiens),Ki (Cocaine esterase) [µM]
CN(C1=CC(=O)C(=O)c2ccccc21)c1ccccc1,33,0.09,3,12.8,0.0321,8,Metabolite_Notdetected,77,99,,,
Cc1ccc(NC2=CC(=O)C(=O)c3ccccc32)cc1,15,,17,,,,,,,44,,
Cc1ccc(OC2=CC(=O)C(=O)c3ccccc32)cc1,,0.00444,8,,,13,,,,,,
O=C1C=C(Oc2ccccc2)c2ccccc2C1=O,,0.0238,11,,,19,Metabolite_Notdetected,,,,,
O=C1C=C(Nc2ccccc2)c2ccccc2C1=O,12,,5,,,,Metabolite_Detected,,,30,,
COc1ccc(NC2=CC(=O)C(=O)c3ccccc32)cc1,12,,5,,,,,,,26,,
O=C1C=C(Nc2ccc(I)cc2)c2ccccc2C1=O,10,,16,,,,,,,41,,
O=C1C=C(Oc2ccc(Cl)cc2)c2ccccc2C1=O,,0.0189,31,,,20,,,,,,
CN(C1=CC(=O)C(=O)c2ccccc21)c1ccc(Br)cc1,,0.0161,12,,0.0172,19,,89,,,4 to 11,1.84
COc1ccc(N(C)C2=CC(=O)C(=O)c3ccccc32)cc1,7,0.0816,1,,0.0177,6,,77,,,,
CN(C1=CC(=O)C(=O)c2ccccc21)c1ccc(Cl)cc1,30,0.0192,4,,0.0129,5,,91,,,,
O=C1C=C(Nc2ccc(Br)cc2)c2ccccc2C1=O,12,,16,,,,,,,26,,
COc1ccc(OC2=CC(=O)C(=O)c3ccccc32)cc1,,0.0178,18,,,14,,,,,,
CN(C1=CC(=O)C(=O)c2ccccc21)c1ccc(I)cc1,83,0.4 to 0.408,31,,0.148,,,,,,4 to 11,0.284
O=C1C=C(Oc2ccc(F)cc2)c2ccccc2C1=O,,0.0453,22,,,25,Metabolite_Notdetected,,,,,
CN(C1=CC(=O)C(=O)c2ccccc21)c1ccc(F)cc1,19,0.163,1,3.9,0.0376,1,Metabolite_Notdetected,92,96,,,
O=C1C=C(Oc2ccc(I)cc2)c2ccccc2C1=O,,0.0047,25,,,,,,,,,
O=C1C=C(Nc2ccc(F)cc2)c2ccccc2C1=O,14,,21,,,,,,,40,,
O=C1C=C(Oc2ccc(Br)cc2)c2ccccc2C1=O,,0.0143,26,,,47,,,,,,
O=C1C=C(Nc2ccc(Cl)cc2)c2ccccc2C1=O,22,,23,,,,,,,33,,
Cc1ccc(N(C)C2=CC(=O)C(=O)c3ccccc32)cc1,25,0.0111,3,4.6,0.0049,2,,93,100,,,
CC1(C)CCC2=C(O1)c1ccccc1C(=O)C2=O [LAPACHONE],,1.22,10,,,12,,,,,,
